Experimental data from different studies.
Compare with care: the assays were run in different laboratories.

| SMILES | system | conditions | measurement | value |
| --- | --- | --- | --- | --- |
| C=CC(=O)N(C)CCOc1c(N)ncnc1-c1cc(F)cc(NC(=O)c2ccc(C3CC3)cc2F)c1C | human, blood | oral, 30 mg, single dose, healthy volunteers | Tmax | 0.5 h |
| CCc1cc(C(=O)NC)c2nccc(N3CCc4c(cc(Cn5ccnc5)cc4-c4cn(C)nc4C(F)(F)F)C3=O)c2c1 | male Sprague-Dawley rat, plasma | oral, 50 mg/kg, single dose | MRT(0-inf) | 2.2 h |
| Oc1c(Br)cc(Cl)c2cccnc12 | Sprague-Dawley rat, plasma | subcutaneous, 10 mg/kg | MRT | 7.8 h |
| Fc1ccc(Nc2n[nH]c3cccnc23)cc1Cl | rat, brain homogenate |  | fraction unbound | 0.0045 |
| O=C(Nc1cc(F)c(F)c(F)c1)c1ccc(F)c(S(=O)(=O)NCc2cccc(B(O)O)c2)c1 | male Sprague-Dawley rat, plasma | intravenous, 2 mg/kg | MRT(0-inf) | 0.83 h |
| C[C@@H](Nc1cc(F)cc(F)c1)c1cc(C(=O)N(C)C)cc2c(=O)cc(N3CCOCC3)oc12 | human, plasma | oral, 60 mg, patients | Tmax | 4.08 h |
| CCc1nc2c(C)cc(N3CCN(CC(=O)N4CC(O)C4)CC3)cn2c1N(C)c1nc(-c2ccc(F)cc2)c(C#N)s1 | human, plasma | oral, 60 mg, fed, healthy volunteers | Tmax | 0.5 h |
| CNC(=O)Nc1cc(Oc2cncc(C)c2)c([C@H]2C[C@@H](O)C2)cn1 | rat, plasma |  | fraction unbound | 0.32 |
| CC(C)n1cc(C#N)c2cc(-n3cc(C(=O)O)cn3)ccc21 | male human, plasma | oral, 600 mg, single dose, fasted, healthy volunteers | Tmax | 2.5 h |
| CC(=O)Nc1nnc(N2CCN([C@@H](C)c3ccc4c(c3)OCO4)CC2)s1 | rabbit, plasma | 1 µM | fraction unbound | 0.059 |
| CCOC(=O)[C@@]12C[C@@H]1[C@@H](n1ccc3c(NC)nc(C#Cc4ccc(Cl)s4)nc31)[C@H](O)[C@@H]2O | male Sprague-Dawley rat, plasma | oral, 1 mg/kg | MRT | 2.34 h |
